# Article PMC8010999 (Journal of medicinal chemistry, 2020)
# Tests used:
# [1] = target: rhMMP-12 (Homo sapiens, UniProt P39900); test: MMP affinity determination; type: biochemical
# How it was run: (§1)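 Inhibition constants were derived from the kinetic effect of the test compound on MMP cleavage of the fluorogenic substrate Mca-Lys-Pro-Leu-Gly-Leu-Dpa-Ala-Arg-NH2. Conditions: 50 mM Tris/HCl pH 6.8, 10 mM CaCl2, 25 °C, with 0.2–0.5 nM enzyme. […] Fluorescence was monitored, and Ki was obtained by the Horovitz–Levitzki method.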
# [2] = target: T1, rhMMP-7 (Homo sapiens, UniProt P09237); test: MMP affinity determination; type: biochemical; settings: relative to CGA
# T1 sequence (P09237 95-267): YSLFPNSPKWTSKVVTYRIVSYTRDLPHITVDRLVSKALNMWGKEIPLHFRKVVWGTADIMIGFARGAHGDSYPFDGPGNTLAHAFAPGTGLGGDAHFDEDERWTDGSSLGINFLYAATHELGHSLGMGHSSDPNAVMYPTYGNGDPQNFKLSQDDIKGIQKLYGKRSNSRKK
# How it was run: as §1
# [3] = target: MMP-12 (Mus musculus, UniProt P34960); test: 99mTc-AGA-2 binding specificity; settings: co-incubation with 500-fold molar excess, P < 0.001
# MMP-12, sequence (P34960 110-473): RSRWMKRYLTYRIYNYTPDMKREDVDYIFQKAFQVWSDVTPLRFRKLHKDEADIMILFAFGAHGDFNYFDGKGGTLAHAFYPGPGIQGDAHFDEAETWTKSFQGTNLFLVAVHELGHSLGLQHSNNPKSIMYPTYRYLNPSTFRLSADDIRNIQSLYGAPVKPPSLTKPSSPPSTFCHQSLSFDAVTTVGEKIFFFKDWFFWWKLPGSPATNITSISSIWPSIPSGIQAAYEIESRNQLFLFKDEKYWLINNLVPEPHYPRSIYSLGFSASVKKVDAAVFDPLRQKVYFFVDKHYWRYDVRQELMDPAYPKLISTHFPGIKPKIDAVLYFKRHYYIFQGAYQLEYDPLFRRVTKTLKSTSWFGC
# How it was run: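 Tissues came from Apoe−/− mice given angiotensin II (1,000 ng/kg/min) by subcutaneous minipump for 4 weeks. Tracer binding was compared in aneurysmal aorta and in normal-size infrarenal aorta, with or without MMP inhibitors.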
# rhMMP-12, sequence (P39900 106-470): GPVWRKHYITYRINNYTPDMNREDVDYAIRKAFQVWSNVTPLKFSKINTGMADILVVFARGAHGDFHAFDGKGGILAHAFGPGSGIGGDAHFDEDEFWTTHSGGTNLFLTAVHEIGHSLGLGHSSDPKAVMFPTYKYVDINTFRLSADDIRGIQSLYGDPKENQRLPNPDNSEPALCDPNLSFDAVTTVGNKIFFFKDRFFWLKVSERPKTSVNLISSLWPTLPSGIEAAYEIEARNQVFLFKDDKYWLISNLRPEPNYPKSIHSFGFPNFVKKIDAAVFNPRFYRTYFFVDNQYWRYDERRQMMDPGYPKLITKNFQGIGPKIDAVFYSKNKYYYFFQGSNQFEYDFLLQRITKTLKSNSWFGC
smiles,measurement,setting,value
CC(C)C[C@H]1C(=O)N[C@H](C(=O)N[C@@H](CCC(=O)O)C(=O)O)Cc2ccc(cc2)OCCC[C@@H]1C(=O)NO [CGA-1],selectivity for rhMMP-12 relative to rhMMP-7,[1]; against rhMMP-7,at least 12 folds
CC(C)C[C@H](CC(=O)NO)C(=O)N[C@@H](Cc1ccccc1)C(=O)O [AGA],drop in potency for MMP-7 on ring opening from cyclic CGA to acyclic AGA,[2],10 fold
same,effect on 99mTc-AGA-2 binding to AAA tissue,[3],significantly reduced
same,drop in potency for MMP-12 on ring opening from cyclic CGA to acyclic AGA,[1]; relative to CGA,10 fold
CC(C)C[C@H]1C(=O)N[C@H](C(=O)O)Cc2ccc(cc2)OCCC[C@@H]1C(=O)NO [CGA],selectivity for rhMMP-12 relative to rhMMP-13,[1]; against rhMMP-13,28 folds
"CNC(=O)[C@H](Cc1c[nH]c2ccccc12)NC(=O)[C@@H](CC(=O)NO)CC(C)C [GM6001, reference compound]",effect on 99mTc-AGA-2 binding to AAA tissue,[3],significantly reduced
